ChEMBL document CHEMBL1156916, “New fluorinated 1,2,4-benzothiadiazine 1,1-dioxides: discovery of an orally active cognitive enhancer acting through potentiation of the 2-amino-3-(3-hydroxy-5-methylisoxazol-4-yl)propionic acid receptors” (J Med Chem, 2010)
Active and inactive are the calls of the source. No cut-off for these calls is given here.

Key:
[1] = test system: Oocyte; test: Induction of amplitude current in Xenopus laevis oocytes assessed as 2 fold increase in AMPA-induced current by voltage clamp method; format: functional
In short: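 Xenopus oocytes injected with poly(A+) mRNA from cortex of 15-day-old male Wistar rats, expressed 3 days at 18 °C. Two-electrode voltage clamp at -60 mV; 10 μM (S)-AMPA applied 30 s every 5 min. Compound given at increasing concentrations 45 s before, during and after AMPA; peak current compared with the same oocyte's control. EC2X is the 2-fold increase; n ≥ 3, mean ± SEM.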

[2] = Dissociation constant, pKa of the compound; format: physicochemical
[3] = test system: Mus musculus; test: Toxicity in mouse at 30 mg/kg, ip; details: in vivo
[4] = test system: Rattus norvegicus; test: Increase in memory in po dosed Wistar rat by object recognition test; format: functional, organism-based
In short: (§1)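 Male Wistar rats (220-330 g), three sessions: 2 min habituation, acquisition with two identical objects, then 3 min recognition with one object replaced by a novel one. Oral compound or vehicle given 1 h before each session. Discrimination index is novel minus familiar exploration time; n = 9-10 per dose; ANOVA plus Dunnett.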

[5] = test system: Mus musculus; test: Toxicity in mouse at 10 to 30 mg/kg, ip by Irwin's test; format: organism-based; parameters: dose 10-30 mg/kg, route intraperitoneal; details: in vivo
[6] = test system: Hippocampus; test: Increase in AMPA-mediated postsynaptic response recorded in rat hippocampus CA1 region assessed as increase in excitatory postsynaptic field potential area; format: functional, tissue-based
In short: (§2)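 Rat hippocampal slices, Schaffer collateral stimulation with EPSfPs recorded in CA1; perfusion medium contains 1.2 mM Mg2+. Compound bath-applied for 10 min at successively increasing concentrations, with washout to recovery. Amplitude, area and half-width averaged over five pulses and normalized to five pre-drug responses (100%). Compared with vehicle by two-way ANOVA plus Dunnett.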

[7] = test system: Hippocampus; test: Increase in AMPA-mediated postsynaptic response recorded in rat hippocampus CA1 region assessed as increase in excitatory postsynaptic field potential area at 50 uM; format: functional; in short: as §2
[8] = test system: Rattus norvegicus; test: Increase in memory in Wistar rat at 0.03 to 1 mg/kg, po treated 60 mins before test session by object recognition test; format: functional, organism-based; in short: as §1
[9] = test system: Mus musculus; test: Toxicity in mouse assessed as hypothermia at 30 mg/kg, po after 1.5 hrs; details: in vivo
[10] = test system: Rattus norvegicus; test: Increase in duration of long term potentiation in dentate gyrus of anesthetized Wistar rat hippocampus at 10 mg/kg, ip measured for 3 hrs; format: functional, organism-based; parameters: dose 10 mg/kg
In short: (§3)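 Male Wistar rats (300-400 g) anaesthetized with chloral hydrate 400 mg/kg ip; body temperature held at 36.6-37 °C. Perforant path stimulated, dentate gyrus recorded. After a 60 min baseline, compound or vehicle given ip; tetanus 60 min later (four 400 Hz bursts). Recorded for 3 h; EPSfP amplitude normalized to baseline; two-way ANOVA plus Dunnett.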

[11] = test system: Hippocampus; test: Increase in AMPA-mediated postsynaptic response recorded in rat hippocampus CA1 region assessed as increase in excitatory postsynaptic field potential half width at 50 uM; format: functional; in short: as §2
[12] = test system: Rattus norvegicus; test: Increase in long term potentiation-evoked EPSfP amplitude in dentate gyrus of anesthetized Wistar rat hippocampus at 3 mg/kg, ip measured for 3 hrs; format: functional, organism-based; parameters: dose 3 mg/kg; in short: as §3
[13] = test system: Hippocampus; test: Increase in AMPA-mediated postsynaptic response recorded in rat hippocampus CA1 region assessed as increase in excitatory postsynaptic field potential amplituted at 50 uM; format: functional; in short: as §2
[14] = test system: Liver microsomes; test: Metabolic stability in rat liver microsomes assessed as metabolite degradation after 30 mins at 37 degC by HPLC; format: ADME, Microsome; details: 0.5 h
In short: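 Phenobarbital-induced rat liver microsomes at 1 mg/mL protein with 200 μM substrate (methanol <1%), 37 °C, NADPH-generating system in pH 7.4 phosphate buffer. Incubated 30 min; T0 samples quenched with organic solvent. Metabolites resolved by RP-HPLC with ESI-MS/MS and identified against synthetic standards.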

Row | SMILES | EC [1] [µM] | also measured
1 | O=S1(=O)NCN(CC(F)F)c2ccc(Cl)cc21 | 13.5 | –
2 | CCN1CNS(=O)(=O)c2cc([N+](=O)[O-])ccc21 | 16 | –
3 | O=S1(=O)NCN(CC(F)(F)F)c2ccc(Cl)cc21 | 19 | pKa [2]: 9.01; Activity [3]: Non-toxic; Activity [4]: inactive
4 | CCN1CNS(=O)(=O)c2cc(Cl)cnc21 | 28.3 | –
5 | O=S1(=O)NCN(CCF)c2ccc(F)cc21 | 3.6 | –
6 | CCN1CNS(=O)(=O)c2cc(OC)ccc21 | 68 | –
7 | CCN1CNS(=O)(=O)c2cc(I)ccc21 | 95 | –
8 | O=S1(=O)NCN(CCF)c2ccc(I)cc21 | 120 | –
9 | O=[N+]([O-])c1ccc2c(c1)S(=O)(=O)NCN2CCF | 27 | pKa [2]: 8.45
10 | O=S1(=O)N=CN(CCF)c2ccc(Cl)cc21 | – | Activity [5]: Non-toxic
11 | Cc1ccc2c(c1)S(=O)(=O)NCN2CCF | 47.5 | –
12 | O=S1(=O)NCN(CCF)c2ccc(Br)cc21 | 17 | –
13 | CCN1CNS(=O)(=O)c2cc(Br)ccc21 | 29 | –
14 | O=S1(=O)N[C@H]2CCCN2c2ccccc21 | 25 | –
15 | COc1ccc2c(c1)S(=O)(=O)NCN2CCF | 71 | –
16 | O=S1(=O)NCN(CCF)c2ccc(Cl)cc21 | 6.7 | Activity [6]: Dose-dependent effect; Activity [7]: 66%; Activity [8]: Active; Activity [9]: Toxic; Activity [10]: Active; Activity [11]: 47%; pKa [2]: 9.35; Activity [12]: Active; Activity [13]: 23%; Stability [14]: Unstable; Activity [3]: Non-toxic; Activity [4]: Active
17 | O=[N+]([O-])c1ccc2c(c1)S(=O)(=O)NCN2CC(F)(F)F | 55 | –
18 | CCN1CNS(=O)(=O)c2cc(C)ccc21 | 25 | –
19 | CCN1CNS(=O)(=O)c2cc(Cl)ccc21 | – | pKa [2]: 9.33; Stability [14]: Unstable
20 | CCN1CNS(=O)(=O)c2cc(C(F)(F)F)ccc21 | >300 | –
21 | NS(=O)(=O)c1cc2c(cc1Cl)NC(C1CC3C=CC1C3)NS2(=O)=O (stereo unspecified) [CYCLOTHIAZIDE] | 1.7 | –
22 | O=S1(=O)NCN(CCO)c2ccc(Cl)cc21 | 54 | –
23 | O=S1(=O)N=CNc2ccc(Cl)cc21 | – | Activity [5]: Non-toxic
24 | O=S1(=O)NCN(CCF)c2ccc(C(F)(F)F)cc21 | >300 | –
